Measurements published in ChEMBL document CHEMBL2150885, “Dual anticoagulant/antiplatelet persulfated small molecules” (Eur J Med Chem, 2011).
Active and inactive are the calls of the source. No cut-off for these calls is given here.

How the values were obtained:
Platelet [1] = assay: Antiplatelet activity against arachidonic acid-induced platelet aggregation in human blood at 6.25 x 10^-4 M measured for 6 mins by multiplate electrical impedance aggregometry; assay type: functional, cell-based
In short: (§1)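 Hirudin-anticoagulated (final […]) healthy-donor whole blood, used within 0.5–1 h. Compound in saline to final 6.25 × 10⁻⁴ M; saline control, acetylsalicylic acid 6.25 × 10⁻⁴ M reference. Blood mixed with saline at 37 °C for 180 s, then agonist at final TRAP-6 […], arachidonic acid 0.5 mM or ADP […]. Impedance recorded 6 min; AUC from mean of two curves, accepted if within 20%.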

Plasma [2] = assay: Anticoagulant activity in human plasma assessed as concentration required to double thrombin time at 5 x 10^-3 M; assay type: functional, cell-free
In short: (§2)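 Pooled citrated human plasma; compounds in water (10% DMSO for some), final 5 × 10⁻³ to 0.05 × 10⁻³ M; heparin 0.1–10 UI/mL as reference. APTT, PT and TT measured on a coagulometer with commercial kits, clotting time in s. Duplicates repeated on three days (n = 6). Concentration doubling clotting time obtained by linear regression of each concentration-response curve.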

Plasma [3] = assay: Anticoagulant activity in human plasma assessed as concentration required to double prothrombin time at 5 x 10^-3 M; assay type: functional, cell-free; in short: as §2
Plasma [4] = assay: Anticoagulant activity in human plasma assessed as concentration required to double activated partial thromboplastin time; assay type: functional; in short: as §2
Plasma [5] = assay: Anticoagulant activity in human plasma assessed as effect on APC level using CBS 42.46 as synthetic substrate at 1 x 10^-3 M; assay type: functional
In short: (§3)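 Compound in saline added to citrated human plasma. Protein C activated by a snake venom-derived activator; enzyme formed quantified by amidolytic activity on chromogenic substrate CBS 42.46. Calibration curve linear 3–150%; normal and pathological control plasmas verify accuracy. Compounds at 1 × 10⁻³ M.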

Platelet [6] = assay: Antiplatelet activity against thrombin receptor-activating peptide-6-induced platelet aggregation in human blood at 6.25 x 10^-4 M measured for 6 mins by multiplate electrical impedance aggregometry; assay type: functional, cell-based; in short: as §1
Platelet [7] = assay: Antiplatelet activity against adenosine diphosphate-induced platelet aggregation in human blood at 6.25 x 10^-4 M measured for 6 mins by multiplate electrical impedance aggregometry; assay type: functional, cell-based; in short: as §1
MCF7 = assay: Cytotoxicity against human ER-positive MCF7 cells at 1.5 x 10^-4 after 48 hrs; assay type: cell-based; settings: mcf7, 48 h
NCI-H460 = assay: Cytotoxicity against human NCI-H460 cells at 1.5 x 10^-4 after 48 hrs; assay type: cell-based; settings: nci-h460, 48 h
[8] = Cytotoxicity against human A375-C5 cells at 1.5 x 10^-4 after 48 hrs; assay type: cell-based; settings: a375-c5, 48 h
Plasma [9] = assay: Anticoagulant activity in human plasma assessed as effect on prothrombin level by PT clotting time with factor II deficient plasma at 1 x 10^-3 M
[10] = target: Antithrombin-III (Bos taurus) (UniProt P41361); assay: Inhibition of bovine antithrombin-3 at 1 x 10^-3 M
Plasma [11] = assay: Anticoagulant activity in human plasma assessed as concentration required to double prothrombin time; assay type: functional; in short: as §2
[12] = target: Coagulation factor X (Homo sapiens) (UniProt P00742); assay: Inhibition of human factor 10a using CH3SO2-D-Leu-Gly-Arg-pNA, AcOH as substrate at 1 x 10^-3 M by chromogenic substrate hydrolysis assay
In short: (§4)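 Chromogenic hydrolysis in 50 mM Tris/HCl pH 8.3, 227 mM NaCl, 0.1% BSA, with and without bovine antithrombin III (1 U/mL final). Human factor Xa 0.5 U/mL with CBS 31.39 […], or human thrombin 0.06 U/mL with Chromozym TH […]. Absorbance at 405 nm, enzyme-free blank subtracted; initial slope vs water control gives % inhibition. Compounds at 1 × 10⁻³ M; n = 6.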

[13] = target: Prothrombin (Homo sapiens) (UniProt P00734); assay: Inhibition of human thrombin using Tosyl-Gly-Pro-Arg-p-nitroaniline as substrate at 1 x 10^-3 M by chromogenic substrate hydrolysis assay; in short: as §4
Blood [14] = assay: Anticoagulant activity in human whole blood assessed as clotting time at 6.25 x 10'4 M by thromboelastography assay; assay type: functional
In short: (§5)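 Citrated whole blood (citrate:blood 1:9) from healthy donors. Compound in saline diluted 1:16 into blood to final 3.12 × 10⁻⁴ or 6.25 × 10⁻⁴ M; saline control. Thromboelastography with intrinsic activator (InTEM); R clotting time and K clot formation time in s. Mean of three independent experiments in duplicate.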

Blood [15] = assay: Anticoagulant activity in human whole blood assessed as clotting formation time at 6.25 x 10'4 M by InTEM-TEG assay; assay type: functional; in short: as §5
Plasma [16] = assay: Anticoagulant activity in human plasma assessed as effect on APC level using CBS 42.46 as synthetic substrate; assay type: functional, cell-free; in short: as §3
Plasma [17] = assay: Anticoagulant activity in human plasma assessed as effect on prothrombin level by PT clotting time with factor II deficient plasma
[18] = Antiplatelet activity against collagen-ADP-activated platelet in human blood assessed as closure time at 6.25 x 10^-4 M; assay type: functional
In short: (§6)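 Healthy-donor whole blood collected into hirudin (final […]), analysed within 0.5–1 h. Closure time measured in a PFA-100 under high shear through an aperture, platelets activated by a collagen-coated membrane with ADP or epinephrine.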

[19] = Antiplatelet activity against collagen-epinephrine-activated platelet in human blood assessed as closure time at 6.25 x 10^-4 M; assay type: functional; in short: as §6

Sequence of Antithrombin-III (Bos taurus) (P41361 whole entry): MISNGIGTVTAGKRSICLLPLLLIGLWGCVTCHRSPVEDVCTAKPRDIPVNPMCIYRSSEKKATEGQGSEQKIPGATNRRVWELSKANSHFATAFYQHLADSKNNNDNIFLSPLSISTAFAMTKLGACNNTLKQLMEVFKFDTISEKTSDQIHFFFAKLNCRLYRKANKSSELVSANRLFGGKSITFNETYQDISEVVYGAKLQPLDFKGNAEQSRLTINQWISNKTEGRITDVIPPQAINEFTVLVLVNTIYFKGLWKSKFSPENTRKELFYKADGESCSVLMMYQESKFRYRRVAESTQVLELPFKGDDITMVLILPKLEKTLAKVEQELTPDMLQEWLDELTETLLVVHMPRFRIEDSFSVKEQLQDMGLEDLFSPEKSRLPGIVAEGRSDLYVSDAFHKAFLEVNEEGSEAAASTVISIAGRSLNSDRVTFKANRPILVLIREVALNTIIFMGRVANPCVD
Sequence of Coagulation factor X (Homo sapiens) (P00742 41-179 limits assumed): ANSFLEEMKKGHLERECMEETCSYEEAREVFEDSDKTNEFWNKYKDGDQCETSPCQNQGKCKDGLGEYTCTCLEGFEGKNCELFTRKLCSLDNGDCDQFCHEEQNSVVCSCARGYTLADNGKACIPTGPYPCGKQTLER
Sequence of Coagulation factor X (Homo sapiens) (P00742 235-488 limits assumed): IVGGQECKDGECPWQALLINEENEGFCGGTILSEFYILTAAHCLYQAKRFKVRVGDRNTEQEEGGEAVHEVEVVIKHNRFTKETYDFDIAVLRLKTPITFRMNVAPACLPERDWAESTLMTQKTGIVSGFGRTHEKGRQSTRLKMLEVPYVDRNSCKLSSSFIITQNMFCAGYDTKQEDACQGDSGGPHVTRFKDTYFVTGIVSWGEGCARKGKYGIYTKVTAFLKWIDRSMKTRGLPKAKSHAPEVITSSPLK

SMILES	AUC (Platelet [1]) [AU.min]	Activity (Plasma [2])	Activity (Plasma [3])	2aPTT (Plasma [4])	Activity (Plasma [5]) [%]	AUC (Platelet [6]) [AU.min]	AUC (Platelet [7]) [AU.min]	Activity (MCF7)	Activity (NCI-H460)	Activity [8]	Activity (Plasma [9]) [%]	inhibition [10]	2PT (Plasma [11]) [mM]	Activity (Plasma [11])	Activity (Plasma [4])	inhibition [12]	inhibition [13]	also measured
CC(=O)Oc1ccccc1C(=O)O	230	–	–	–	–	–	–	–	–	–	–	–	–	–	–	–	–	–
O=c1oc2c(OS(=O)(=O)O)c(OS(=O)(=O)O)cc3c(=O)oc4c(OS(=O)(=O)O)c(OS(=O)(=O)O)cc1c4c23	–	inactive	inactive	–	–	–	–	–	–	–	–	–	–	–	–	–	–	–
COc1ccc([C@@H]2CC(=O)c3c(O)cc(O[C@@H]4O[C@H](CO[C@@H]5O[C@@H](C)[C@H](OS(=O)(=O)[O-])[C@@H](OS(=O)(=O)[O-])[C@H]5OS(=O)(=O)[O-])[C@@H](OS(=O)(=O)[O-])[C@H](OS(=O)(=O)[O-])[C@H]4OS(=O)(=O)[O-])cc3O2)cc1O.[Na+].[Na+].[Na+].[Na+].[Na+].[Na+] [HEXASULFATED HESPERIDIN]	150	–	–	4.13 ×10⁻⁴ M	85	1200	150	Non-toxic	Non-toxic	Non-toxic	47.5	–	–	–	–	–	–	–
O=c1ccc2cc(O[C@@H]3O[C@H](COS(=O)(=O)[O-])[C@@H](OS(=O)(=O)[O-])[C@H](OS(=O)(=O)[O-])[C@H]3OS(=O)(=O)[O-])c(OS(=O)(=O)[O-])cc2o1.[Na+].[Na+].[Na+].[Na+].[Na+] [ESCULIN PERSULFATE]	980	inactive	–	0.309 mM	87	890	980	Non-toxic	Non-toxic	Non-toxic	64.5	inactive	> 5	Dose-dependent effect	Dose-dependent effect	inactive	inactive	Time (Blood [14]): 340 s; Time (Blood [15]): 95 s
C[C@@H]1O[C@@H](OC[C@H]2O[C@@H](Oc3c(-c4ccc(OCCOS(=O)(=O)[O-])c(OCCOS(=O)(=O)[O-])c4)oc4cc(OCCOS(=O)(=O)[O-])cc(O)c4c3=O)[C@H](OS(=O)(=O)[O-])[C@@H](OS(=O)(=O)[O-])[C@@H]2OS(=O)(=O)[O-])[C@H](OS(=O)(=O)[O-])[C@H](OS(=O)(=O)[O-])[C@H]1OS(=O)(=O)[O-].[Na+].[Na+].[Na+].[Na+].[Na+].[Na+].[Na+].[Na+].[Na+]	330	–	–	–	38.5	840	330	Non-toxic	Non-toxic	Non-toxic	10.9	–	–	–	–	–	–	Activity (Plasma [16]): Dose-dependent effect; Activity (Plasma [17]): Dose-dependent effect
O=C(O)c1cc(OS(=O)(=O)[O-])c(OS(=O)(=O)[O-])c(OS(=O)(=O)[O-])c1.[Na+].[Na+].[Na+]	–	inactive	inactive	1.96 mM	101	–	–	Non-toxic	Non-toxic	Non-toxic	61.5	inactive	–	–	Dose-dependent effect	inactive	inactive	–
O=C1O[C@H]([C@H](COS(=O)(=O)[O-])OS(=O)(=O)[O-])C(OS(=O)(=O)[O-])=C1OS(=O)(=O)[O-].[Na+].[Na+].[Na+].[Na+] [ASCORBIC ACID PERSULFATE]	905	inactive	–	0.315 mM	94	1100	680	–	–	–	91.5	inactive	> 5	Dose-dependent effect	Dose-dependent effect	inactive	inactive	Time (Blood [14]): 205 s; Time (Blood [15]): 84 s; Time [18]: 106 s; Time [19]: 121 s
Cc1cc(=O)oc2cc(O[C@@H]3O[C@H](COS(=O)(=O)[O-])[C@@H](OS(=O)(=O)[O-])[C@H](OS(=O)(=O)[O-])[C@H]3OS(=O)(=O)[O-])ccc12.[Na+].[Na+].[Na+].[Na+]	–	inactive	–	1.18 mM	97	–	–	Non-toxic	Non-toxic	Non-toxic	64.5	inactive	> 5	Dose-dependent effect	Dose-dependent effect	inactive	inactive	–
O=C(/C=C/c1ccc(OS(=O)(=O)[O-])c(OS(=O)(=O)[O-])c1)O[C@@H]1C[C@](OS(=O)(=O)[O-])(C(=O)O)C[C@@H](OS(=O)(=O)[O-])[C@H]1OS(=O)(=O)[O-].[Na+].[Na+].[Na+].[Na+].[Na+] [CHLOROGENIC ACID PERSULFATE]	–	inactive	inactive	3.66 mM	95	–	–	–	–	–	82	inactive	–	–	Dose-dependent effect	inactive	inactive	–
O=S(=O)([O-])OCc1ccccc1O[C@@H]1O[C@H](COS(=O)(=O)[O-])[C@@H](OS(=O)(=O)[O-])[C@H](OS(=O)(=O)[O-])[C@H]1OS(=O)(=O)[O-].[Na+].[Na+].[Na+].[Na+].[Na+] [SALICIN PERSULFATE]	–	inactive	–	0.899 mM	93	–	–	Non-toxic	Non-toxic	Non-toxic	66	inactive	> 5	Dose-dependent effect	Dose-dependent effect	inactive	inactive	–
